Screening results deposited in PubChem BioAssay by several laboratories.
In the library only some 2.5% were active in any assay of this set; here they are far more common.
m5-HT2A agonist = activates the mouse 5-HT2A serotonin receptor | 360,000 tested, 0.66% active | CHO-K1 mHTR2A beta-arrestin complementation, luminescence; percent of 30 µM serotonin response | AID 624169 | activation, % at 7.6 µM | P35363;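 active means activation above a run cutoff, the mean activation of all tested compounds plus 3 SD, cut at about 14% in these data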;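 further: 0% = plate median of compound wells and 100% = 30 µM serotonin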
IMP-1 inhibitor = blocks Pseudomonas aeruginosa IMP-1 metallo-beta-lactamase; inhibition, % at 5.6 µM; 290,000 tested, 0.45% active; purified IMP-1, nitrocefin hydrolysis, epi-absorbance fluorescence;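 active means inhibition above the mean plus 3 SD of all compounds in the same screening run, cut at about 4.5% in these data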;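 further: 0% = IMP-1 with DMSO and 100% = DMSO wells lacking enzyme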
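System: purified IMP-1 / Input: IMP-1 dispensed at 0.2 nM / Medium: 50 mM HEPES pH 7.1, 50 µM ZnSO4, 0.05% Brij 35 / Timing: 15 min enzyme–compound preincubation, then 25 min nitrocefin reaction, 25 °C / Technique: plate fluorescence quenching by hydrolysis product, ex 480/em 530 nm / Repeats: singlicate testing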
dFosB act = activators of mouse delta FosB homodimer | activation, % at 25 µM | purified delta FosB, TAMRA-CDK5 oligo fluorescence polarization; percent of positive-control signal above neutral wells | AID 493131 | 340,000 tested, 0.99% active | P13346;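 active means mean activation above about 17%, with every replicate also reaching it, limit read from the data, passing the limit was not always enough; inconclusive means only one of the two conditions met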
Target sequence (P13346 whole entry, looked up): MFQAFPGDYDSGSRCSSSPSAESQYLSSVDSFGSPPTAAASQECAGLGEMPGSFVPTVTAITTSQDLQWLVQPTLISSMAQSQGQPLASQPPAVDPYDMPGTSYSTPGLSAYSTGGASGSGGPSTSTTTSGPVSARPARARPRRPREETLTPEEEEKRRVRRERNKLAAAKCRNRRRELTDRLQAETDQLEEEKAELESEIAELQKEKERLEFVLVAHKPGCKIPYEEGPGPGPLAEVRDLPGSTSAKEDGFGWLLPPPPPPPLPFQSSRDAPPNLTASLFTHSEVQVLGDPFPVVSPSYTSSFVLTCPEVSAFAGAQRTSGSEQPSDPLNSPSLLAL
VIM-2 inhibitor = blocks Pseudomonas aeruginosa VIM-2 metallo-beta-lactamase; purified VIM-2, nitrocefin hydrolysis, epi-absorbance fluorescence; inhibition, % at 5.6 µM; 290,000 tested, 0.89% active;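 active means inhibition above the mean of all tested compounds plus 3 SD, cutoff set per screening run, cut at about 7.5% in these data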;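 further: red hydrolysis product quenches plate fluorescence so inhibitors raise well fluorescence; 0% = enzyme with DMSO and 100% = DMSO without enzyme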
MOR ag counter = OPRM1 agonism in mouse HTR2A counterscreen | shares compounds with m5-HT2A agonist | U2OS OPRM1 beta-arrestin PathHunter, luminescence; DMSO 0%, DAMGO 9.3 µM 100% | activation, % at 9.3 µM | 2,300 tested, 5.3% active | AID 624380;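 active means mean activation above the mean of DMSO-only wells plus 3 SD, cut at about 0.5% in these data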
m5-HT2A ag conf = confirmation of mouse HTR2A serotonin receptor agonists. activation, % at 7.6 µM. shares compounds with m5-HT2A agonist. 2,300 tested, 19% active. CHO-K1 PathHunter beta-arrestin recruitment, luminescence; DMSO 0%, 30 µM serotonin 100%;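 active means mean activation across triplicates above the hit threshold derived in the original primary screen, cut at about 15% in these data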
Numbers without * were called inactive.

For CCC[C@H]1CC(=O)C=C(c2ccc(OC)cc2)ON1C(=O)OC(C)(C)C the results were m5-HT2A agonist -4 and dFosB act -4.
Cc1cc(C)c2c(CN3CCCC3)cc(=O)oc2c1 was read as m5-HT2A agonist 7.
`Cc1cnc(-c2nc3ccccc3n2C(C)C(=O)Nc2c(C)cccc2C)cn1` (stereo not drawn) gave m5-HT2A agonist 1.
CC(=NNS(=O)(=O)c1cccc([N+](=O)[O-])c1)c1ccc(-n2ccnc2)cc1 was read as m5-HT2A agonist 15*, dFosB act -8, MOR ag counter -1 and m5-HT2A ag conf -5.
For COc1ccc(NC(=O)COc2coc(CN3c4ccccc4CC3C)cc2=O)cc1 (stereo not drawn) the results were m5-HT2A agonist -2 and dFosB act -4.
For COc1ccc2c(c1O)-c1ccccc1CCN(C)C2 the results were m5-HT2A agonist -5, IMP-1 inhibitor -2, dFosB act 0 and VIM-2 inhibitor -3.
Screening CCOC(=O)[C@H](CCc1ccccc1)N[C@@H](C)C(=O)N1[C@H](C(=O)O)C[C@@H]2CCC[C@@H]21 returned m5-HT2A agonist 44*, dFosB act -2, MOR ag counter -1 and m5-HT2A ag conf -1.
Cc1nc2ccccc2n1CC(=O)OCC(=O)NCc1ccccc1 was read as m5-HT2A agonist 15*, IMP-1 inhibitor -2, dFosB act -8, VIM-2 inhibitor -2, MOR ag counter 0 and m5-HT2A ag conf 3.
Screening CCn1nc(C)c(CNC(=O)C2CCC(=O)N(CCc3ccc(OC)cc3)C2)c1C (stereo not drawn) returned m5-HT2A agonist 0, IMP-1 inhibitor -2, dFosB act -7 and VIM-2 inhibitor -2.
O=C(Cn1cc(C(F)(F)F)ccc1=O)Nc1ccc2c(c1)OCO2 was read as m5-HT2A agonist 17*, MOR ag counter -1 and m5-HT2A ag conf -3.
Screening O=C(CN(c1ccc(F)cc1)S(=O)(=O)c1ccc2c(c1)OCCO2)N1CCOCC1 returned m5-HT2A agonist 25*, IMP-1 inhibitor -1, dFosB act 4, VIM-2 inhibitor 3, MOR ag counter -1 and m5-HT2A ag conf -2.
C=CCn1c(SCc2nc3ccccc3[nH]2)nnc1-c1ccccn1 was read as m5-HT2A agonist 19*, IMP-1 inhibitor -3, dFosB act -2, VIM-2 inhibitor -4, MOR ag counter -1 and m5-HT2A ag conf -4.
Screening Oc1ccccc1C=NNC(=S)NC1CC2C=CC1C2 (stereo not drawn) returned m5-HT2A agonist 19*, MOR ag counter 0 and m5-HT2A ag conf 6.
`O=C(CS(=O)(=O)Cc1ccccc1)Nc1nc2ccccc2s1` gave m5-HT2A agonist 0, IMP-1 inhibitor -1, dFosB act -1 and VIM-2 inhibitor 1.
Screening OC1CCN(c2ncnc3nc[nH]c23)CC1 returned m5-HT2A agonist 6, IMP-1 inhibitor -3, dFosB act 0 and VIM-2 inhibitor -2.
`O=C(Nc1ccc(F)cc1)Nc1ccc2ccccc2n1` gave m5-HT2A agonist 3, IMP-1 inhibitor -2, dFosB act -1 and VIM-2 inhibitor 1.
Screening CCOC(=O)c1cnc(-n2nc(C)cc2C)nc1Nc1ccc(C)cc1 returned m5-HT2A agonist 0, IMP-1 inhibitor -3, dFosB act 0 and VIM-2 inhibitor 1.
CCC(C)Nc1nc(-c2cccc(OC)c2O)nc2ccccc12 (stereo not drawn) was read as m5-HT2A agonist 59*, IMP-1 inhibitor -2, dFosB act -2, VIM-2 inhibitor 2, MOR ag counter 0 and m5-HT2A ag conf 33*.
Screening Cc1ccc(-c2cc(-c3ccco3)c3c(N)c(C(=O)NN)oc3n2)cc1 returned m5-HT2A agonist 15*, IMP-1 inhibitor 2, dFosB act -19, VIM-2 inhibitor 0, MOR ag counter 0 and m5-HT2A ag conf 0.
CCSc1ccc([C@@H]2[C@H]3C(=O)N(C)C(=O)[C@H]3[C@]3(C(=O)OC)CCCCN23)cc1 was read as m5-HT2A agonist 17*, dFosB act 6, MOR ag counter 0 and m5-HT2A ag conf -3.
Screening CC(=O)NCCn1c(SCC#N)nc2ccccc2c1=O returned m5-HT2A agonist 15*, IMP-1 inhibitor 2, dFosB act 7, VIM-2 inhibitor 0, MOR ag counter 0 and m5-HT2A ag conf -2.
`CC(=O)c1cn(CC(=O)Nc2ccccc2)c2ccccc12` gave m5-HT2A agonist 20*, IMP-1 inhibitor -3, dFosB act 1, VIM-2 inhibitor 1, MOR ag counter -1 and m5-HT2A ag conf 1.
`CCCNC(=O)c1cc(C2CCCCN2C(=O)c2cc(OC)c(C)c(OC)c2)on1` (stereo not drawn) gave m5-HT2A agonist 16*, MOR ag counter -1 and m5-HT2A ag conf -4.
Cc1cc(C)cc(OCC(=O)NC2=NCCS2)c1 was read as m5-HT2A agonist 1, IMP-1 inhibitor -3, dFosB act 2 and VIM-2 inhibitor 0.
COC(=O)CNc1nc(Cl)nc(Nc2ccc(C)cc2)n1 was read as m5-HT2A agonist -1, IMP-1 inhibitor -3, dFosB act 14 and VIM-2 inhibitor -1.
Screening CCCCC(=O)N(C)c1c(CC)nc2c(OCCOc3ccccc3)cccn12 returned m5-HT2A agonist 25*, MOR ag counter -1 and m5-HT2A ag conf -2.
`COc1cccc(CNC(=O)Cn2nc(C)c3c(C)n(-c4ccc(C)cc4)nc3c2=O)c1OC` gave m5-HT2A agonist 2, IMP-1 inhibitor -3, dFosB act -14 and VIM-2 inhibitor -1.
Screening CCN(C(=O)COC(=O)/C=C/c1c(C)nn(-c2ccccc2)c1C)c1c(N)n(Cc2ccccc2)c(=O)[nH]c1=O returned m5-HT2A agonist 18*, dFosB act -4, MOR ag counter -1 and m5-HT2A ag conf -3.
Screening COc1ccc(CNC(=O)c2ccc(N3CCOCC3)c([N+](=O)[O-])c2)cc1 returned m5-HT2A agonist -2, IMP-1 inhibitor -2, dFosB act -11 and VIM-2 inhibitor -3.
CCCCCNc1nc2sc3c(c2c(=O)n1-c1cccc(Cl)c1)CCN(C)C3 was read as m5-HT2A agonist 1, IMP-1 inhibitor -2, dFosB act 1 and VIM-2 inhibitor -4.
Screening O=C(Cc1cccc(NC(=O)C2CCCN(C(=O)C3CCC3)C2)c1)Nc1ccc(C(=O)N2CCOCC2)cc1 (stereo not drawn) returned m5-HT2A agonist 29*, dFosB act -2, MOR ag counter -1 and m5-HT2A ag conf -6.
